Common to all, as to details: Cricetulus griseus
The test system of experiment [1] is V79. Nature of the experiment: Cytotoxicity activity against V79 cells. The format is functional, cell-based. Summed up:
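V79 cells kept in D-MEM with 10% Fetal Clone I serum at 37 °C, 5% CO2, then seeded in 96-well plates and allowed to adhere overnight. Exposed 2 days to compound (0–3000 µM, pH 7–7.5, in complete medium). Viability read by MTS (2 h, 490 nm), expressed as percent of untreated control. IC50 taken by regression of viability vs concentration.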

Experiment [2] has as its system V79. The experiment is described as follows: Glutathione peroxidase activity in V79 cells at 100 uM expressed as fold induction of GPx activity to control value. The experiment is classed as cell-based. Summed up: (§1)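 V79 cells (5.0×10^5 per flask) adhered overnight, then exposed 48 h to compound in complete medium (pH 7–7.5), followed by 24 h in fresh medium. Cells were sonicated in Tris-HCl (50 mM, pH 7.5, EDTA, 2-mercaptoethanol) and centrifuged. Supernatant GPx was read as NADPH loss at 340 nm over 3 min with tert-butyl hydroperoxide, normalised to Bradford protein (N = 9), and given as fold over untreated control.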

The test system of experiment [3] is V79. The experiment is described as follows: Glutathione peroxidase activity in V79 cells at 20 uM expressed as fold induction of GPx activity to control value. The format is cell-based. Summed up: as §1

Broadly, the IC50 is the concentration that inhibits the measured activity by half. Lower therefore signals greater potency.

Some results are limits rather than exact numbers.

On to `O=[Se](O)O` [SODIUM SELENITE], for which the IC50 with V79 [1] was 17 µM. `O=C(O)[C@@H]1C[Se]CN1`: in the experiment with V79 [2], the Fold induction is 5.9. In the experiment with V79 [1], this compound registered an IC50 of 317 µM. For `C[Se]C[C@H](N)C(=O)O` [METHYLSELENOCYSTEINE], in that order: 1.5 and 472 µM. For `O=[Se](=O)(O)O` [SODIUM SELENATE], in that order: 1.9 and 292 µM. Turning to `N#C[Se]Cc1ccc(C[Se]C#N)cc1`, in the experiment on V79 [3], the Fold induction was 1.5. Also, 12 µM corresponded to half-maximal inhibition in the experiment with V79 [1] (IC50). `C[Se]CC[C@H](N)C(=O)O` [SELENOMETHIONINE] displayed a Fold induction with V79 [2] of 1.8. Also, the IC50 in the experiment on V79 [1] was found to be 267 µM. In the experiment with V79 [2], `O=C1N[C@H](C(=O)O)C[Se]1` gave a Fold induction of 4.6. The compound also displayed an IC50 with V79 [1] of 451 µM.

As to `CC1N[C@@H](C(=O)O)C[Se]1` (some centres undefined), the Fold induction in the experiment on V79 [2] was found to be 1.3. This compound registered an IC50 with V79 [1] of 160 µM.

Turning to `CC1N[C@H](C(=O)O)C[Se]1` (some centres undefined), the Fold induction with V79 [2] was 2.1. This compound had an IC50 in the experiment on V79 [1] of 79 µM. For `O=C1N[C@@H](C(=O)O)C[Se]1`, in that order: 1.4 and greater than 3000 µM.

The values are drawn from ChEMBL document CHEMBL1145854, “Characteristics of selenazolidine prodrugs of selenocysteine: toxicity and glutathione peroxidase induction in V79 cells” (J Med Chem, 2003).
